Molecules are shown by their SMILES. Calls of active or inactive are those of the source. The calls are words filed in the database; no cut-off is given here.

By GI50 is commonly meant the concentration at which growth is held to half of that of the control. The low end stands for greater sensitivity of the cells, the high end for lower sensitivity of the cells.

Series [1] can be described thus: Growth inhibition of PLP2 cells after 48 hrs by SRB assay. Format: cell-based, Sus scrofa. The note with it: pig. The method in brief: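 Porcine liver primary cells (PLP2), established by the authors, subcultured before confluence, seeded 1.0 × 10^4 cells/well in DMEM with 10% FBS and penicillin/streptomycin. Treated 48 h with compound solutions, then sulforhodamine B read-out. GI50 is the concentration inhibiting 50% of net growth; three independent experiments in triplicate, mean ± SD; ellipticine positive control.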
A general note: In SRB staining, fixed cells bind dye roughly in proportion to their protein.

The next series concerns HCT-15. As to the kind of experiment: Growth inhibition of human HCT15 cells after 48 hrs by SRB assay. Format: functional. The note with it: HCT-15, 48 h. The method in brief:
(§1)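 Sulforhodamine B assay. MCF-7, NCI-H460, HCT15 kept in RPMI-1640 with 10% heat-inactivated FBS and 2 mM glutamine, seeded 7.5 × 10^3 cells/well. HeLa and HepG2 kept in DMEM with 10% FBS, 2 mM glutamine and penicillin/streptomycin, seeded 1.0 × 10^4 cells/well. Cultures at 37 °C, 5% CO2. GI50 is the concentration giving 50% inhibition of net growth; three independent experiments in triplicate, mean ± SD; ellipticine positive control.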

The test system of a further series is HeLa. As to the kind of experiment: Growth inhibition of human HeLa cells after 48 hrs by SRB assay. Format: functional. A digest of the protocol: as §1
Series [2] concerns NCI-H460. Put plainly: Growth inhibition of human NCI-H460 cells after 48 hrs by SRB assay. Format: functional. The note with it: NCI-H460, 48 h. A digest of the protocol:
as §1

The subject of series [3] is MCF7. Put plainly: Growth inhibition of human MCF7 cells after 48 hrs by SRB assay. Format: functional. The conditions noted are these: MCF7, 48 h. A digest of the protocol: as §1
The next series concerns HepG2. As to the kind of experiment: Growth inhibition of human HepG2 cells after 48 hrs by SRB assay. Format: functional. The conditions noted are these: HepG2, 48 h. A digest of the protocol:
as §1

Series [4] in a line: Growth inhibition of human A375-C5 cells after 48 hrs by SRB assay. Format: functional. The note with it: A375-C5, 48 h.
Series [5] relates to NCI-H460. Put plainly: Induction of apoptosis in human NCI-H460 cells at GI50 after 48 hrs by TUNEL assay relative to DMSO-treated control. Format: functional. The method in brief: (§2)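 NCI-H460 seeded at 1 × 10^5 cells/well, grown 24 h at 37 °C, treated with compound at GI50, DMSO vehicle or medium for 24 h or 48 h. Fixed in 4% paraformaldehyde 30 min, cytospun, permeabilized with ice-cold 0.1% Triton X-100 in 0.1% sodium citrate 2 min, TUNEL reaction mix (enzyme 1:20) 1 h, DAPI counterstain. Fluorescence microscopy counting at least 500 cells per slide (about 300 in some 48 h samples). Mean ± SEM of three independent experiments; two-tailed paired t-test versus DMSO.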

For series [6], the system named is NCI-H460. Put plainly: Induction of apoptosis in human NCI-H460 cells at GI50 after 24 hrs by TUNEL assay. The class given is functional, cell-based. The method in brief: as §2
In series [7] the test system is NCI-H460. Put plainly: Cell cycle arrest in human NCI-H460 cells assessed as accumulation at sub-G1 phase at GI50 after 24 hrs by propidium iodide staining-based flow cytometry. Format: functional.
Series [8] in a line: Growth inhibition of human A375-C5 cells. Format: functional.
In series [9] the test system is NCI-H460. As to the kind of experiment: Growth inhibition of human NCI-H460 cells. The class given is functional.
In series [10] the test system is MCF7. As to the kind of experiment: Growth inhibition of human MCF7 cells. Format: functional.

For `Fc1ccc(Nc2ccnc3ccsc23)cc1`, it took 100 µM to inhibit growth in series [1] by half (GI50 at 48 h). In addition, the GI50 was 91.2 µM in the series with HCT-15; 77.5 µM with HeLa; 78.5 µM with NCI-H460 [2]; 80.7 µM with MCF7 [3]; 26.3 µM in the series with HepG2.

With `COC(=O)c1sc2cccnc2c1Nc1ccc(OC)cc1N`, the GI50 (in the series on NCI-H460 [2]; in series [4]; in the series on MCF7 [3]; with HepG2) was 1 µM each time.

Molecule `COc1cccc(Nc2ccnc3ccsc23)c1` gave an Activity with NCI-H460 [5] greater than 30%. The result in the series on NCI-H460 [6] and in the series with NCI-H460 [7] was Active. Also, the 50% growth inhibitory concentration (GI50) at 48 h in series [1] turned out to be 1.94 µM. Besides, the GI50 in the series on HCT-15 came to 0.31 µM; with HeLa, 0.09 µM; with NCI-H460 [2] it was 0.28 µM; in the series with MCF7 [3], 0.25 µM; with HepG2, 5.02 µM.

In the series on NCI-H460 [5], `COc1ccccc1Nc1ccnc2ccsc12` registered an Activity greater than 30%. The result in the series with NCI-H460 [6] and with NCI-H460 [7] was Active. In series [1], the GI50 at 48 h came out at 6.56 µM. For the same molecule, the GI50 in the series with HCT-15 was found to be 5.91 µM; with HeLa it was 1.4 µM; in the series on NCI-H460 [2] it was 5.4 µM; with MCF7 [3] it was 5.88 µM; in the series with HepG2, 18 µM.

As for `COc1ccc(Nc2ccnc3ccsc23)cc1`, halving of growth in [1] (GI50 at 48 h) required 22.7 µM. The GI50 with HCT-15 is 25.9 µM; in the series with HeLa it was 20.4 µM; in the series on NCI-H460 [2] it was 19.4 µM; in the series on MCF7 [3], 20.2 µM; in the series with HepG2, 22.1 µM.

`Cc1c2ccncc2c(C)c2c1[nH]c1ccccc12` [ELLIPTECINE] yielded a GI50 at 48 h in series [1] of 2.06 µM. Also, the GI50 was determined as 1.91 µM in the series on HCT-15; 3.28 µM in the series with HeLa; 5.77 µM with NCI-H460 [2]; 4.32 µM in the series with MCF7 [3]; 5.38 µM in the series on HepG2.

In turn, `Fc1ccccc1Nc1ccnc2ccsc12` yielded a GI50 at 48 h in series [1] of 115 µM. The GI50 was found to be 86.7 µM in the series on HCT-15; 26.4 µM with HeLa; 79.5 µM in the series with NCI-H460 [2]; 94.4 µM in the series with MCF7 [3]; 25.8 µM in the series on HepG2.

Molecule `Fc1cccc(Oc2ccnc3ccsc23)c1` returned a GI50 at 48 h in series [1] greater than 125 µM. Besides, the GI50 with HCT-15 was 103 µM; in the series with HeLa it was 34.5 µM; in the series with NCI-H460 [2], 103 µM; in the series on MCF7 [3] it was 102 µM; in the series with HepG2, 42.6 µM.

For `COC(=O)c1sc2cc(Oc3cccc(OC)c3)cnc2c1N`, the GI50 (in [8]; with NCI-H460 [9]; in the series on MCF7 [10]) was 1 µM each time.

The molecule `COc1ccc(Oc2ccnc3ccsc23)cc1` gave a GI50 at 48 h in series [1] of 94.5 µM. Further, the GI50 with HCT-15 was 86 µM; in the series on HeLa it was 49.4 µM; in the series on NCI-H460 [2], 86.8 µM; with MCF7 [3], 93.3 µM; in the series on HepG2, 53.2 µM.

Regarding `COc1ccccc1Oc1ccnc2ccsc12`, the GI50 at 48 h in [1] is greater than 125 µM. In addition, the GI50 turned out to be 91.2 µM in the series with HCT-15; 28.9 µM in the series with HeLa; 94.2 µM with NCI-H460 [2]; 90.9 µM with MCF7 [3]; 62.7 µM in the series with HepG2.

As to `COc1cccc(Oc2ccnc3ccsc23)c1`, the Activity in the series on NCI-H460 [5] is greater than 30%. The result with NCI-H460 [6] and in the series with NCI-H460 [7] was Active. Besides, in series [1], it took 26.7 µM to inhibit growth by half (GI50 at 48 h). For the same molecule, the GI50 in the series with HCT-15 amounted to 0.39 µM; with HeLa, 3.14 µM; in the series with NCI-H460 [2] it was 1.04 µM; with MCF7 [3] it was 1.56 µM; in the series on HepG2 it was 2.7 µM.

Molecule `Fc1ccccc1Oc1ccnc2ccsc12` came in with a GI50 at 48 h in series [1] of 87.2 µM. The GI50 in the series on HCT-15 is 97.2 µM; in the series with HeLa, 50.3 µM; with NCI-H460 [2], 78 µM; in the series on MCF7 [3], 74.3 µM; in the series on HepG2 it was 16.4 µM.

`Fc1ccc(Oc2ccnc3ccsc23)cc1` registered a GI50 at 48 h in [1] greater than 125 µM. The GI50 in the series with HCT-15 amounted to 88.1 µM; in the series with HeLa it was 33.8 µM; in the series on NCI-H460 [2], 101 µM; with MCF7 [3] it was 98.5 µM; with HepG2, 45.1 µM.

Take `COC(=O)c1sc2cc(Oc3cccc(OC)c3OC)cnc2c1N`: the GI50 (in series [8]; in the series with NCI-H460 [9]; with MCF7 [10]) was 1 µM throughout.

In [1], `Fc1cccc(Nc2ccnc3ccsc23)c1` yielded a GI50 at 48 h of 119 µM. Also, the GI50 in the series with HCT-15 is 70.7 µM; in the series on HeLa it was 69.2 µM; with NCI-H460 [2], 77.5 µM; with MCF7 [3] it was 63.7 µM; with HepG2 it was 32 µM.
